This note sets out measurements from ChEMBL document CHEMBL1629439, “High-throughput identification of antibacterials against methicillin-resistant Staphylococcus aureus (MRSA) and the transglycosylase” (Bioorg Med Chem, 2010).

≈ marks a conversion by molar mass, not a printed value.

For assay [1], the system named is Stenotrophomonas maltophilia. As to the kind of experiment: Antimicrobial activity against Stenotrophomonas maltophilia ATCC 13637 after 18 to 24 hrs by alamar blue assay. The class given is functional. As to conditions: Stenotrophomonas maltophilia, ATCC 13637; read-out: MIC. In outline: (§1)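 Broth microdilution per NCCLS in Mueller-Hinton broth, 8-point twofold dilutions, 384-well format. Exponential-phase cells at 5 × 10^5 cells/ml incubated with compound 18–24 h at 37 °C, then 20% Alamar blue added and fluorescence read. MIC90 taken as the lowest concentration preventing at least 90% bacterial growth.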

The subject of assay [2] is Staphylococcus aureus. As to the kind of experiment: Antimicrobial activity against methicillin-resistant Staphylococcus aureus ATCC 33592 after 18 to 24 hrs by alamar blue assay. The class given is functional. As to conditions: Staphylococcus aureus, ATCC 33592; read-out: MIC. In outline:
(§2)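 Broth microdilution per NCCLS standard, Mueller-Hinton broth, 8-point twofold dilutions; exponentially growing cells at 5 10^5 cells/ml with compound, 18–24 h at 37 C; 20% Alamar blue added, fluorescence read; MIC90 taken as lowest concentration preventing at least 90% growth.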
Background: Resazurin is reduced to fluorescent resorufin, in cell work by metabolically active cells.

For assay [3], the system named is Staphylococcus aureus. As to the kind of experiment: Antimicrobial activity against methicillin-resistant Staphylococcus aureus isolate NTUH4722 after 18 to 24 hrs by alamar blue assay. The format is functional. In short, it runs like this: as §2
The next assay concerns Acinetobacter baumannii. As to the kind of experiment: Antimicrobial activity against Acinetobacter baumannii ATCC 49139 after 18 to 24 hrs by alamar blue assay. The format is functional. To be noted: Acinetobacter baumannii, ATCC 49139; read-out: MIC. In short, it runs like this: as §1
Another assay concerns Bacillus subtilis. As to the kind of experiment: Antimicrobial activity against Bacillus subtilis ATCC 23857 after 18 to 24 hrs by alamar blue assay. The format is functional. In short, it runs like this: as §1
The test system of the next assay is Escherichia coli. As to the kind of experiment: Antimicrobial activity against Escherichia coli ATCC […] after 18 to 24 hrs by alamar blue assay. The format is functional. To be noted: Escherichia coli; read-out: MIC. In outline:
as §1

Assay [4] concerns Staphylococcus aureus. As to the kind of experiment: Antimicrobial activity against Staphylococcus aureus ATCC 29213 after 18 to 24 hrs by alamar blue assay.
The subject of assay [5] is Mycolicibacterium smegmatis. As to the kind of experiment: Antimicrobial activity against Mycobacterium smegmatis BCRC 11565 after 18 to 24 hrs by alamar blue assay. As to conditions: Mycolicibacterium smegmatis, BCRC 11565; read-out: MIC. The class given is functional. In short, it runs like this: as §1
The test system of a further assay is Pseudomonas aeruginosa. As to the kind of experiment: Antimicrobial activity against Pseudomonas aeruginosa ATCC 25619 after 18 to 24 hrs by alamar blue assay. To be noted: Pseudomonas aeruginosa, ATCC 25619; read-out: MIC. The class given is functional. In short, it runs like this:
as §1

Assay [6] concerns Staphylococcus aureus. As to the kind of experiment: Antimicrobial activity against oxacillin- and methicillin-resistant Staphylococcus aureus isolate Sa-OXA-R2 after 18 to 24 hrs by alamar blue assay. The format is functional. In outline: as §2
Assay [7] is described as follows: Inhibition of transglycosylase assessed as inhibition of NBD- labelled lipid II polymerization. In short, it runs like this: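 100 µM NBD-labelled lipid II incubated 30 min with full-length PBP (EC, SA or Mtb) and 10 ng/µl N-acetylmuramidase in 50 mM Tris-HCl pH 8.0, 10 mM MgCl2, 0.1% Triton X-100, 10% DMSO, 15% MeOH. Supernatant run on anion-exchange HPLC with 20 mM–0.5 M ammonium acetate gradient. Inhibition calculated from substrate peak-area percentage. IC50 determined. S. aureus strains share one SA enzyme.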

The subject of the next assay is Serratia marcescens. As to the kind of experiment: Antimicrobial activity against Serratia marcescens ATCC 14756 after 18 to 24 hrs by alamar blue assay. To be noted: Serratia marcescens, ATCC 14756; read-out: MIC. The class given is functional. In outline: as §1

In the case of `O=C(Nc1cc(Cl)cc(C(=O)c2ccc(Cl)cc2)c1Cl)c1cc(Br)cc(Br)c1O`, the MIC (in general, the lowest concentration that inhibits growth of the organism) in assay [1] is 16 µg/mL (≈ 27.7 µM); in the assay with Staphylococcus aureus [2] it was 2 µg/mL (≈ 3.46 µM); with Staphylococcus aureus [3], 8 µg/mL (≈ 13.8 µM); in the assay with Acinetobacter baumannii, 16 µg/mL (≈ 27.7 µM); in the assay on Bacillus subtilis, below 0.03 µg/mL; with Escherichia coli it was 8 µg/mL (≈ 13.8 µM). For the same molecule, the MIC against Staphylococcus aureus [4] was determined as 0.5 µg/mL (≈ 0.864 µM); in assay [5], 0.5 µg/mL (≈ 0.864 µM); in the assay on Pseudomonas aeruginosa it was 16 µg/mL (≈ 27.7 µM); in the assay on Staphylococcus aureus [6] it was 8 µg/mL (≈ 13.8 µM); with Serratia marcescens, 16 µg/mL (≈ 27.7 µM). In addition, the IC90 – broadly, the concentration needed for an effect of 90% – in assay [7] came to 100 µM.

Take `O=C(Nc1cc(Cl)ccc1Oc1ccc(Cl)c2ccccc12)c1cc(I)cc(I)c1O`: the MIC in assay [1] is 16 µg/mL (≈ 23.7 µM); with Staphylococcus aureus [2] it was at most 2 µg/mL; in the assay on Staphylococcus aureus [3], at most 0.03 µg/mL; in the assay on Acinetobacter baumannii, 16 µg/mL (≈ 23.7 µM); against Bacillus subtilis, below 0.03 µg/mL; in the assay on Escherichia coli it was 8 µg/mL (≈ 11.8 µM). Further, the MIC was 4 µg/mL (≈ 5.92 µM) against Staphylococcus aureus [4]; 0.5 µg/mL (≈ 0.74 µM) in assay [5]; 16 µg/mL (≈ 23.7 µM) in the assay on Pseudomonas aeruginosa; at most 0.03 µg/mL with Staphylococcus aureus [6]; 16 µg/mL (≈ 23.7 µM) with Serratia marcescens. Besides, the IC90 in assay [7] worked out at 50 µM.

Take `Cc1c(CCC(=O)O)c(=O)oc2c(C)c3occ(-c4ccc(Br)cc4)c3cc12`: the MIC is above 256 µg/mL in assay [1]; 1 µg/mL (≈ 2.27 µM) in the assay on Staphylococcus aureus [2]; 0.5 µg/mL (≈ 1.13 µM) against Staphylococcus aureus [3]; above 256 µg/mL in the assay on Acinetobacter baumannii; above 64 µg/mL in the assay on Bacillus subtilis; above 256 µg/mL in the assay on Escherichia coli. For the same molecule, the minimum inhibitory concentration (MIC) in the assay with Staphylococcus aureus [4] was 0.5 µg/mL (≈ 1.13 µM); in assay [5], 1 µg/mL (≈ 2.27 µM); in the assay on Pseudomonas aeruginosa it was above 256 µg/mL; in the assay with Staphylococcus aureus [6], 1 µg/mL (≈ 2.27 µM); in the assay with Serratia marcescens it was above 256 µg/mL.

Regarding `CCC1Sc2ccc(S(=O)(=O)Nc3cc(Cl)ccc3C)cc2NC1=O` (stereo not given), the MIC in assay [1] was above 256 µg/mL; in the assay on Staphylococcus aureus [2], above 64 µg/mL; in the assay with Staphylococcus aureus [3], 16 µg/mL (≈ 40.3 µM); in the assay on Acinetobacter baumannii it was above 256 µg/mL; with Bacillus subtilis, below 0.03 µg/mL; with Escherichia coli, above 256 µg/mL. In addition, the MIC is 4 µg/mL (≈ 10.1 µM) against Staphylococcus aureus [4]; above 64 µg/mL in [5]; above 256 µg/mL in the assay on Pseudomonas aeruginosa; 16 µg/mL (≈ 40.3 µM) in the assay with Staphylococcus aureus [6]; above 256 µg/mL with Serratia marcescens.

On to `CCC1Sc2ccc(S(=O)(=O)Nc3c(C)cc(C)cc3C)cc2NC1=O` (stereo not given), for which the MIC in assay [1] was above 256 µg/mL; in the assay on Staphylococcus aureus [2], 64 µg/mL (≈ 164 µM); against Staphylococcus aureus [3], 32 µg/mL (≈ 81.9 µM); in the assay with Acinetobacter baumannii, above 256 µg/mL; with Bacillus subtilis, below 0.03 µg/mL; in the assay with Escherichia coli, above 256 µg/mL. In addition, the MIC in the assay with Staphylococcus aureus [4] was 2 µg/mL (≈ 5.12 µM); in [5], above 64 µg/mL; with Pseudomonas aeruginosa, above 256 µg/mL; against Staphylococcus aureus [6], above 64 µg/mL; in the assay on Serratia marcescens, above 256 µg/mL.

Turning to `CCOC(=O)c1c(NC(=O)c2ccc([N+](=O)[O-])o2)sc2c1CCN(C(C)=O)C2`, the MIC in assay [1] is 32 µg/mL (≈ 78.5 µM); with Staphylococcus aureus [2], 4 µg/mL (≈ 9.82 µM); in the assay with Staphylococcus aureus [3], 1 µg/mL (≈ 2.45 µM); with Acinetobacter baumannii, 12 µg/mL (≈ 29.5 µM); against Bacillus subtilis, 0.06 µg/mL (≈ 0.147 µM); in the assay on Escherichia coli it was 256 µg/mL (≈ 628 µM). Also, the MIC against Staphylococcus aureus [4] is 1 µg/mL (≈ 2.45 µM); in [5], 0.5 µg/mL (≈ 1.23 µM); in the assay with Pseudomonas aeruginosa, 128 µg/mL (≈ 314 µM); against Staphylococcus aureus [6], 1 µg/mL (≈ 2.45 µM); in the assay on Serratia marcescens it was 32 µg/mL (≈ 78.5 µM).

`COC(=O)c1ccccc1NC(=O)c1ccc([N+](=O)[O-])o1`: the MIC in [1] came to 32 µg/mL (≈ 110 µM); with Staphylococcus aureus [2], 0.5 µg/mL (≈ 1.72 µM); with Staphylococcus aureus [3] it was 4 µg/mL (≈ 13.8 µM); in the assay with Acinetobacter baumannii it was 12 µg/mL (≈ 41.3 µM); with Bacillus subtilis, 0.06 µg/mL (≈ 0.207 µM); with Escherichia coli, 256 µg/mL (≈ 882 µM). In addition, the MIC came out at 8 µg/mL (≈ 27.6 µM) in the assay on Staphylococcus aureus [4]; 0.5 µg/mL (≈ 1.72 µM) in [5]; 128 µg/mL (≈ 441 µM) in the assay on Pseudomonas aeruginosa; 2 µg/mL (≈ 6.89 µM) against Staphylococcus aureus [6]; 32 µg/mL (≈ 110 µM) in the assay on Serratia marcescens.

As to `O=C(Nc1cc(Cl)ccc1Cl)c1cc(Cl)cc(Cl)c1O`, the MIC in [1] was 16 µg/mL (≈ 45.6 µM); in the assay with Staphylococcus aureus [2], 0.5 µg/mL (≈ 1.42 µM); with Staphylococcus aureus [3] it was 0.5 µg/mL (≈ 1.42 µM); in the assay with Acinetobacter baumannii it was 16 µg/mL (≈ 45.6 µM); against Bacillus subtilis, below 0.03 µg/mL; with Escherichia coli, 8 µg/mL (≈ 22.8 µM). Besides, the MIC against Staphylococcus aureus [4] is 1 µg/mL (≈ 2.85 µM); in [5] it was 0.5 µg/mL (≈ 1.42 µM); in the assay on Pseudomonas aeruginosa, 16 µg/mL (≈ 45.6 µM); in the assay with Staphylococcus aureus [6] it was 2 µg/mL (≈ 5.7 µM); in the assay on Serratia marcescens, 16 µg/mL (≈ 45.6 µM).
